pIC50, pKi: −log10 of the molar value. Values after ≈ are worked out from the molar mass of the structure shown.
Experiments:
[1] = Toxicity in cynomolgus monkey assessed as change in body weight measured up to 13 weeks; set-up: species or system Macaca fascicularis; conditions: in vivo, 2184 h
In short: (§1)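 GLP toxicity studies lasting up to 13 weeks, run in Sprague-Dawley rats and cynomolgus monkeys.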

[2] = Protein binding in rat plasma assessed as unbound fraction; format: ADME, cell-free
[3] = Volume of distribution at steady state in rat at 1 mg/kg, iv; format: ADME, organism-based; conditions: in vivo, read-out: Vdss
In short: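 Intravenous dosing at 1 mg/kg in male SD rats, measured in triplicate; vehicle 40% NMP solution. Clearance expressed as %Qh.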

[4] = Aqueous solubility of compound in simulated intestinal fluid at pH 7 by HPLC method; format: physicochemical
Cytochrome P450 2C19 = Cytochrome P450 2C19 (Homo sapiens, UniProt P33261); test: Inhibition of CYP2C19 in human liver microsomes using S-mephenytoin as substrate measured after 30 mins in presence of NADPH by LC-MS/MS analysis; format: ADME
[5] = Volume of distribution at steady state in dog at 1 mg/kg, iv; format: ADME, organism-based, Canis lupus familiaris; conditions: in vivo, read-out: Vdss
In short: (§2)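 Intravenous dosing at 1 mg/kg; vehicle 70:30 PEG-400:H2O solution.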

[6] = Toxicity in Sprague-Dawley rat assessed as effect on organ weight measured up to 13 weeks; conditions: in vivo, 2184 h; in short: as §1
[7] = Cmax in rat at 5 mg/kg, po; format: ADME, organism-based; set-up: route oral, dose 5 mg/kg; conditions: in vivo
[8] = Protein binding in human plasma assessed as unbound fraction at 2 uM by rapid equilibrium dialysis method; format: ADME, cell-free
In short: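 Unbound fraction in human plasma determined by rapid equilibrium dialysis at 2 µM compound.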

[9] = Toxicity in Sprague-Dawley rat assessed as effect on respiratory system administered as single dose; conditions: in vivo
In short: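 Single-dose CNS and respiratory safety studies in rats.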

[10] = Stability in cynomolgus monkey plasma assessed as parent compound remaining after 6 hrs; format: ADME, cell-free, Macaca fascicularis; conditions: read-out: Stabilty
In short: (§3)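 Compound incubated in plasma for 6 hours, then percentage of parent compound remaining determined.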

[11] = Clearance in cynomolgus monkey at 1 mg/kg, iv; format: ADME, organism-based, Macaca fascicularis; conditions: in vivo
[12] = Clearance in rat at 1 mg/kg, iv; format: ADME, organism-based; conditions: in vivo
Cytochrome P450 3A4 [13] = molecular target: T1, Cytochrome P450 3A4 (Homo sapiens, UniProt P08684); test: Time-dependent inhibition of CYP3A4 in human liver microsomes using testosterone in presence of NADPH by LC-MS/MS analysis; format: ADME
[14] = Half life in human at 10 to 120 mg administered orally using tablet form of sample; format: ADME; conditions: in vivo, po, dose 10-120 mg
In short: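 Phase I single ascending dose study in healthy volunteers; oral tablet at 10 mg escalating through a 120 mg cohort; plasma pharmacokinetics followed, median t1/2 reported per cohort.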

[15] = Oral bioavailability in rat at 5 mg/kg; format: ADME, organism-based; conditions: in vivo
In short: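 Oral dosing in rats; vehicle 0.1% CMC/0.2% Tween-80.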

[16] = Toxicity in cynomolgus monkey assessed as change in ECG measured up to 13 weeks; set-up: species or system Macaca fascicularis; conditions: in vivo, 2184 h; in short: as §1
[17] = Toxicity in Sprague-Dawley rat assessed as change in body weight measured up to 13 weeks; conditions: in vivo, 2184 h; in short: as §1
[18] = molecular target: Voltage-gated inwardly rectifying potassium channel KCNH2 (Homo sapiens, UniProt Q12809); test: Inhibition of human ERG by automated patch-clamp assay
[19] = Drug metabolism in human liver microsomes assessed as O-deisopropylation; format: ADME, Microsome
[20] = Clearance in Sprague-Dawley rat at 1 mg/kg, iv relative to hepatic blood flow; format: ADME, organism-based; conditions: in vivo
[21] = Drug metabolism in human liver microsomes assessed as oxidation at pyrazole moiety; format: ADME, Microsome
Cytochrome P450 2B6 = molecular target: T2, Cytochrome P450 2B6 (Homo sapiens, UniProt P20813); test: Induction of CYP2B6 in human hepatocytes up to 50 uM; format: ADME, cell-based, Hepatocyte
T2 sequence (P20813 whole entry): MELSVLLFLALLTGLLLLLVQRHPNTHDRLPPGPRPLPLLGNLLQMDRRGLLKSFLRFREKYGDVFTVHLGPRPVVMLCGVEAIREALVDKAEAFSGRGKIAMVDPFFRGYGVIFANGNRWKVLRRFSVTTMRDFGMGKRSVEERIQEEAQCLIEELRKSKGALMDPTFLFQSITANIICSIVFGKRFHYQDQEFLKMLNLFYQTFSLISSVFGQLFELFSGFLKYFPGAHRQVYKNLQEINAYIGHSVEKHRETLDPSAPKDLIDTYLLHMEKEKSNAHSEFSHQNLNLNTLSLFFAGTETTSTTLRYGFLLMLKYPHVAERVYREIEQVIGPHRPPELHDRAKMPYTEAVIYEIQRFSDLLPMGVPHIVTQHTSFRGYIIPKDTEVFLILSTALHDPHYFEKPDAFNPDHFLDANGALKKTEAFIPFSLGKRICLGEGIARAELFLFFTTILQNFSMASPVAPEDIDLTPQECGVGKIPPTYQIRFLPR
In short: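 Sandwich-cultured human hepatocytes exposed at concentrations up to 50 μM; induction of CYP1A2, 2B6 and 3A4 assessed.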

[22] = Protein binding in dog plasma assessed as unbound fraction; format: ADME, cell-free, Canis lupus familiaris
[23] = Toxicity in Sprague-Dawley rat assessed as histopathological changes measured up to 13 weeks; conditions: in vivo, 2184 h; in short: as §1
[24] = Half life in rat at 1 mg/kg, iv; format: ADME, organism-based; conditions: in vivo
[25] = Lipophilicity, log D of compound at pH 7.4 by shake flask method; format: physicochemical; conditions: buffer
[26] = Genotoxicity in Sprague-Dawley rat assessed as disruption of mitotic apparatus in bone marrow by micronucleus assay; format: toxicity
In short: (§4)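 In vivo micronucleus test in Sprague-Dawley rats; bone marrow scored for micronuclei, clastogenic activity and disruption of the mitotic apparatus.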

[27] = Clearance in dog at 1 mg/kg, iv; format: ADME, organism-based, Canis lupus familiaris; conditions: in vivo
[28] = Half life in dog at 1 mg/kg, iv; format: ADME, organism-based, Canis lupus familiaris; conditions: in vivo
[29] = Lipophilicity, log D of compound by UV-HPLC method; format: physicochemical
[30] = Toxicity in Sprague-Dawley rat assessed as change in ECG measured up to 13 weeks; conditions: in vivo, 2184 h; in short: as §1
[31] = Clearance in rat at 1 mg/kg, iv relative to hepatic blood flow; format: ADME, organism-based; conditions: in vivo
[32] = Tmax in human at 10 to 120 mg administered orally using tablet form of sample; format: ADME; conditions: in vivo, po, dose 10-120 mg
In short: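 Single ascending oral tablet doses from 10 mg up to 120 mg given to healthy volunteers; plasma concentration followed over time after dosing.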

[33] = Genotoxicity in Sprague-Dawley rat assessed as micronuclei formation by micronucleus assay; format: toxicity; in short: as §4
[34] = Genotoxicity in Sprague-Dawley rat assessed as clastogenic activity by micronucleus assay; format: toxicity; in short: as §4
[35] = Volume of distribution at steady state in cynomolgus monkey at 1 mg/kg, iv; format: ADME, organism-based, Macaca fascicularis; conditions: in vivo, read-out: Vdss; in short: as §2
[36] = Toxicity in cynomolgus monkey assessed as effect on organ weight measured up to 13 weeks; set-up: species or system Macaca fascicularis; conditions: in vivo, 2184 h; in short: as §1
[37] = Stability in Beagle dog plasma assessed as parent compound remaining after 6 hrs; format: ADME, cell-free, Canis lupus familiaris; conditions: read-out: Stabilty; in short: as §3
Cytochrome P450 3A4 [38] = molecular target: T1, Cytochrome P450 3A4; test: Inhibition of CYP3A4 in human liver microsomes using midazolam as substrate measured after 15 mins in presence of NADPH by LC-MS/MS analysis; format: ADME
[39] = Aqueous solubility of compound in simulated gastric fluid at pH 2 by HPLC method; format: physicochemical
[40] = Protein binding in cynomolgus monkey plasma assessed as unbound fraction; format: ADME, cell-free, Macaca fascicularis
[41] = Stability in rat plasma assessed as parent compound remaining after 6 hrs; format: ADME, cell-free; conditions: read-out: Stabilty; in short: as §3
[42] = Toxicity in cynomolgus monkey assessed as histopathological changes measured up to 13 weeks; set-up: species or system Macaca fascicularis; conditions: in vivo, 2184 h; in short: as §1

T1 sequence (P08684 whole entry): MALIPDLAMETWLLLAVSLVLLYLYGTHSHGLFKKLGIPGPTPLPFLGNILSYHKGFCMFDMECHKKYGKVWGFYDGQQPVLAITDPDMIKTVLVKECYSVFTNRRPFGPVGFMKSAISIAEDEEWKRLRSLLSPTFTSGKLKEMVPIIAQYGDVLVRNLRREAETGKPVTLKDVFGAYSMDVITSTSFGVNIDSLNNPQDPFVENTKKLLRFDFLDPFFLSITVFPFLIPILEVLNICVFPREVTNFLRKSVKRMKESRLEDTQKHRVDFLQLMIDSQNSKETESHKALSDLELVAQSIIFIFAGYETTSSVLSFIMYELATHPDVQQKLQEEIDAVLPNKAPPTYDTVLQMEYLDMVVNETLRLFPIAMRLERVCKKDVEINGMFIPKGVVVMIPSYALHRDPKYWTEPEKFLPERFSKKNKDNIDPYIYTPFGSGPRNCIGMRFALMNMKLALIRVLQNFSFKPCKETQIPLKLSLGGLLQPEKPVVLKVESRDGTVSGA
Voltage-gated inwardly rectifying potassium channel KCNH2, sequence (Q12809 whole entry): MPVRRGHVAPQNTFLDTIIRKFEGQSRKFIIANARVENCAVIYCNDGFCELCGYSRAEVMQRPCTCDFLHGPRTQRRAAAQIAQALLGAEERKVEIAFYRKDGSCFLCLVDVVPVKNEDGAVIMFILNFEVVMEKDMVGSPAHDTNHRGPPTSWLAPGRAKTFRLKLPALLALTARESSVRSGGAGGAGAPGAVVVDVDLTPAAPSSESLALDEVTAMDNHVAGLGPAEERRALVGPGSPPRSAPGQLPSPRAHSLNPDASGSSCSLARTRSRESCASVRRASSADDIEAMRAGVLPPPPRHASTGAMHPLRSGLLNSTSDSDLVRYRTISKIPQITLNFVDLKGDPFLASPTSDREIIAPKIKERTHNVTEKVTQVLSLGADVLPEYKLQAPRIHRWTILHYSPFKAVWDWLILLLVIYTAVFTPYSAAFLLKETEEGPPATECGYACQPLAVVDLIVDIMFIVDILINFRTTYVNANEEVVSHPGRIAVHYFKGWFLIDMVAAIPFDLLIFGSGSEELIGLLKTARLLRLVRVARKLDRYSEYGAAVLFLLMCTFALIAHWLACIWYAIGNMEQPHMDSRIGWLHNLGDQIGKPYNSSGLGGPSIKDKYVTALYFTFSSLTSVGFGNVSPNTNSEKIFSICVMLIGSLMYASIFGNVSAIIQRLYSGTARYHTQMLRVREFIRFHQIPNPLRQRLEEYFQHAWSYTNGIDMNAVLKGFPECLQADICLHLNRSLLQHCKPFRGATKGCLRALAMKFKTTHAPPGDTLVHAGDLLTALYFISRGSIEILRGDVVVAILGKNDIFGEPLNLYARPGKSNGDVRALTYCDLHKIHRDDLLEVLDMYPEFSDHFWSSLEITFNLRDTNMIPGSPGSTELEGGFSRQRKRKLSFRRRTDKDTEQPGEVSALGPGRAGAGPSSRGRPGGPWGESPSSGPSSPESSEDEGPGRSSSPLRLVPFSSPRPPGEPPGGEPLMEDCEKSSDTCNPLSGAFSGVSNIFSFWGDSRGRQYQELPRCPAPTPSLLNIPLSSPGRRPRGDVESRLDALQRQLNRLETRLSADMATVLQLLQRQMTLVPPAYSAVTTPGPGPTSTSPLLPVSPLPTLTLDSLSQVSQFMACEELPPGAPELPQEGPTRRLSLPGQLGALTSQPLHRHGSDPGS
Cytochrome P450 2C19, sequence (P33261 whole entry): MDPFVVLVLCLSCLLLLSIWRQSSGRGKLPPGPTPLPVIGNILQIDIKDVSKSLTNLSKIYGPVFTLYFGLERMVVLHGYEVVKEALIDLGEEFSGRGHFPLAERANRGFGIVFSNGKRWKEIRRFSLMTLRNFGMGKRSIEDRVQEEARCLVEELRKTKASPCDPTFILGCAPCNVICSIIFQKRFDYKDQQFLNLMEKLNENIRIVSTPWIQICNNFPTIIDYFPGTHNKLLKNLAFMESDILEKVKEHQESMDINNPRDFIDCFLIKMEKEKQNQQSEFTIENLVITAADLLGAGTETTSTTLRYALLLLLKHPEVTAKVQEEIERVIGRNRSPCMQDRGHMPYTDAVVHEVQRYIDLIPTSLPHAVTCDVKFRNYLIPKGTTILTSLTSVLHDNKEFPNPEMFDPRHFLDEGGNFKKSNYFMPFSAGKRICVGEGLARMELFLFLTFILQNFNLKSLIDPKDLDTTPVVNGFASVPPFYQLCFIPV

For Cc1cc(-c2ccnc(Nc3cnn(C)c3)n2)ccc1CNC(=O)N1CC(OC(C)C)C1, the Activity [1] was “Non-Toxic”, the fraction unbound [2] was 0.0128 and the Vd [3] was 0.2 L/kg. For the same compound, the solubility [4] was 1 µg/mL (≈ 2.3 µM), the pIC50 (Cytochrome P450 2C19) was < 4.60 and the Vd [5] was 1.2 L/kg. For the same compound, the Activity [6] was “Non-Toxic”, the Cmax [7] was 2920 ng/mL and the fraction unbound at 2 µM [8] was 0.059. For the same compound, the Activity [9] was “Non-Toxic”, the remaining at 6 h [10] was > 95% and the clearance [11] was 11 mL/min/kg. It also gave a clearance [12] of 3 mL/min/kg, a pKi (Cytochrome P450 3A4 [13]) of 4.30 and a half-life [14] of 6 h. For the same compound, the bioavailability [15] was 48%, the Activity [16] was “Non-Toxic” and the Activity [17] was “Non-Toxic”. For the same compound, the pIC50 [18] was < 4.30, the Drug metabolism [19] was “Metabolite_Detected” and the CL [20] was 1%. For the same compound, the Drug metabolism [21] was “Metabolite_Detected”, the Activity (Cytochrome P450 2B6) was “Not Active” and the fraction unbound [22] was 0.113. The Activity [23] was “Non-Toxic”, the half-life [24] was 1.2 h and the logD [25] was 2.92. The Activity [26] was “Non-Toxic”, the clearance [27] was 11 mL/min/kg and the half-life [28] was 2.1 h. For the same compound, the logD [29] was 2.32, the Activity [30] was “Non-Toxic” and the CL [31] was 6%. The Tmax [32] was 0.9 h, the Activity [33] was “Non-Toxic” and the Activity [34] was “Non-Toxic”. The Vd [35] was 0.7 L/kg, the Activity [36] was “Non-Toxic” and the remaining at 6 h [37] was > 95%. The pIC50 (Cytochrome P450 3A4 [38]) was < 4.60, the solubility [39] was > 100 µg/mL and the fraction unbound [40] was 0.0362. For the same compound, the remaining at 6 h [41] was > 95% and the Activity [42] was “Non-Toxic”.
